TAG inh: reduces triacylglycerol accumulation in H9c2 cells | 230,000 tested, 0.66% active | inhibition, % at 12.5 µM | Nile Red lipid (TAG) fluorescence; cells loaded with 200 µM oleic acid;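 active = pattern-corrected inhibition of lipid staining of at least 50% with the nuclear-stain viability signal not falling by more than 50%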
MC4R antag cAMP: human MC4R antagonism in cAMP assay. MC4R-expressing cells, MTII-stimulated cAMP, LANCE TR-FRET. 360,000 tested, 0.48% active. inhibition, % at 6.5 µM. P32245;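 active = inhibition above its plate's cutoff, the mean of tested wells on that plate plus 3 SD, cut at about 29% in these data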
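System – human MC4R-expressing U2OS cells · Also added – Melanotan II · Dosing – one concentration, 6.5 µM nominal · Timing – 30-min compound, 1-h challenge, 1-h detection, room temperature · Measured by – Eu-cAMP/anti-cAMP TR-FRET, emission 671 nm · Replicates – singlicate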
MC4R ag barr: agonists of human melanocortin 4 receptor (MC4R) beta-arrestin | P32245 | U2OS MC4R beta-arrestin complementation, luminescence; percent of melanotan II response, DMSO zero | activation, % at 8.9 µM | 360,000 tested, 0.98% active | AID 540308;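 active = activation above a per-plate cutoff, the mean activation of sample wells on that plate plus 3 SD, cut at about 8% in these data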
TbMetRS inhib: Trypanosoma brucei MetRS inhibition. purified T. brucei MetRS, ATP depletion, Kinase-Glo luminescence. inhibition, % at 11.9 µM. 360,000 tested, 0.4% active. AID 624268;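 active = inhibition above a per-plate cutoff of the control wells' mean inhibition plus 3 SD, cut at about 5.5% in these data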
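System: purified T. brucei MetRS enzyme / Detection: Kinase-Glo luciferase luminescence reporting remaining unconsumed ATP / Medium: HEPES buffer with MgCl2, KCl, DTT, spermine, BSA, pyrophosphatase / Replication: singlicate, one well per compound / Evaluation: percent inhibition relative to median high and low control wells / Schedule: 2 h aminoacylation at 25 °C after 15 min preincubation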
NTR1 ag: agonists of human neurotensin receptor NTR1; NTR1-U2OS beta-arrestin-GFP spot imaging, agonist mode; activation, % at 20 µM; 330,000 tested, 0.17% active; AID 493036;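 active = activation at or above 40% of the spot to cytoplasm intensity ratio, with at least 20 cells analyzed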
Target sequence (P30989 whole entry, looked up): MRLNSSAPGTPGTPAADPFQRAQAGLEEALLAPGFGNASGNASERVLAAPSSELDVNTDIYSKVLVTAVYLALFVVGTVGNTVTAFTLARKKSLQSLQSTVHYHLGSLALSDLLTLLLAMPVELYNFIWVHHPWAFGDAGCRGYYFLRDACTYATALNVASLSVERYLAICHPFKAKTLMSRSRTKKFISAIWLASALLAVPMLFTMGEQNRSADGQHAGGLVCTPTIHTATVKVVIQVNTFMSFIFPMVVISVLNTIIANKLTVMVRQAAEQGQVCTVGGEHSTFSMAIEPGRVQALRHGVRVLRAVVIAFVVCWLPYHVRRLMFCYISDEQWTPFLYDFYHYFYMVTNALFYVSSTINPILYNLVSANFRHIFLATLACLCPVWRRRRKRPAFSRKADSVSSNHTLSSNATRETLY
aDG glyco up: increases alpha dystroglycan glycosylation; activation, % at 10 µM; 360,000 tested, 0.22% active; Pro5-aDG cells, alpha-DG glycosylation AlphaScreen (IIH6); 0% Pro5, 100% B10-LARGE cell signal;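 active = activation of at least 8% versus controls, or a plate z-score of at least 8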;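 also: Pro5 are CHO cells carrying HIG-tagged alpha-DG that lacks glycosylation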
A number is an active result. The list is not random: actives were taken first. Their share in the collection is about 2.4%.

Results for CCCCNC(=O)c1nc(C2CCN(S(=O)(=O)c3c(OC)cccc3OC)CC2)oc1-c1ccccc1 ?
TbMetRS inhib: inactive; aDG glyco up: inactive

How did Cc1ccc(S(=O)(=O)N2[C@@H](c3cccc(Cl)c3)C(C(=O)OC(C)(C)C)=CC[C@H]2c2cccc(Cl)c2)cc1 do in these assays?
TbMetRS inhib: inactive; aDG glyco up: inactive

What do the screens show for `COc1cc(OC)c(OC)cc1/C=N/Nc1ncnc2c1[nH]c1ccccc12`?
TAG inh: inactive; MC4R antag cAMP: inactive; MC4R ag barr: inactive; TbMetRS inhib: inactive; NTR1 ag: inactive; aDG glyco up: inactive

Results for COc1ccc(NC(=O)/C(Cl)=C(/Cl)S(=O)Cc2ccccc2)cn1 (centres undefined) ?
TAG inh: 96; MC4R antag cAMP: inactive; MC4R ag barr: inactive; TbMetRS inhib: inactive; NTR1 ag: inactive; aDG glyco up: inactive

Results for CS(=O)(=O)c1ccc(C(=O)OC2CCOC2=O)cc1[N+](=O)[O-] (centres undefined) ?
MC4R antag cAMP: 31.5; MC4R ag barr: inactive; TbMetRS inhib: inactive; NTR1 ag: inactive; aDG glyco up: inactive

What do the screens show for `CCCCNC(=O)C1(C)CCCCN1C(=O)c1oc2ccccc2c1C` (centres undefined)?
TAG inh: inactive; MC4R antag cAMP: inactive; MC4R ag barr: inactive; TbMetRS inhib: inactive; aDG glyco up: inactive

What do the screens show for `Cc1cccn2c(=O)c3cc(C(=O)O)n(C)c3nc12`?
MC4R antag cAMP: inactive; MC4R ag barr: inactive; TbMetRS inhib: inactive; NTR1 ag: inactive; aDG glyco up: inactive

Results for CN(N=Nc1ccc([N+](=O)[O-])cc1)c1ccccc1 ?
TAG inh: inactive; MC4R antag cAMP: inactive; MC4R ag barr: 8.3; TbMetRS inhib: inactive; NTR1 ag: inactive; aDG glyco up: inactive

What do the screens show for `CC(C)C[C@@H]1COc2cc(N(C)CCO)ccc2S(=O)(=O)N1`?
TbMetRS inhib: inactive; aDG glyco up: inactive

Results for Fc1ccc2[nH]c3c(Cl)ncnc3c2c1 ?
TAG inh: inactive; MC4R antag cAMP: inactive; MC4R ag barr: inactive; TbMetRS inhib: inactive; NTR1 ag: inactive; aDG glyco up: inactive

What do the screens show for `CC(C)C[C@@H](CN1CCC[C@H]1CN1C(=O)C(=O)NC[C@@H]1Cc1ccccc1)N1C[C@H](Cc2ccc(O)cc2)N(CC2CCCCCC2)C(=O)C1=O`?
TbMetRS inhib: inactive; aDG glyco up: inactive

How did COC(=O)[C@]12CCCCC=C1N(CCC1=CCCCC1)C(=O)[C@H](CC(=O)N1CCC(c3ccccc3)CC1)C2 do in these assays?
TbMetRS inhib: inactive; aDG glyco up: inactive

What do the screens show for `CCOC(=O)c1ccc(N/C=C\C(=O)c2cccc(OC)c2)cc1`?
MC4R antag cAMP: inactive; MC4R ag barr: 9.4; TbMetRS inhib: inactive; NTR1 ag: inactive; aDG glyco up: inactive

How did CCOC(=O)C1=C(CSc2nccn2C)NC(=O)NC1c1ccc2c(c1)OCO2 (centres undefined) do in these assays?
TAG inh: inactive; MC4R antag cAMP: inactive; MC4R ag barr: 9.2; TbMetRS inhib: inactive; NTR1 ag: inactive; aDG glyco up: inactive

What do the screens show for `O=C(N/N=C/c1ccco1)c1cc(Br)ccc1OCc1ccccc1`?
TAG inh: inactive; MC4R antag cAMP: inactive; MC4R ag barr: 9.4; TbMetRS inhib: inactive; NTR1 ag: inactive; aDG glyco up: inactive

Results for O=[N+]([O-])c1ccc(N=Nc2ccc(O)c3ccccc23)cc1 ?
TAG inh: 56; MC4R antag cAMP: inactive; MC4R ag barr: inactive; TbMetRS inhib: inactive; aDG glyco up: inactive

What do the screens show for `CC(=O)c1cccc(NC(=O)C2Cc3c(-c4ccco4)ccnc3O2)c1` (centres undefined)?
TAG inh: inactive; MC4R antag cAMP: inactive; MC4R ag barr: inactive; TbMetRS inhib: inactive; aDG glyco up: inactive

Results for CCN1CCN(CCNC(=O)c2ccc(/C=C3/Sc4ccccc4N(Cc4ccccc4C)C3=O)cc2)CC1 ?
TAG inh: inactive; MC4R antag cAMP: inactive; MC4R ag barr: 8.9; TbMetRS inhib: inactive; aDG glyco up: inactive

What do the screens show for `Cc1ccc(S(=O)(=O)NCC(=O)OCC(=O)Nc2ncc(Cl)cc2Cl)cc1`?
TAG inh: inactive; MC4R antag cAMP: inactive; MC4R ag barr: inactive; TbMetRS inhib: inactive; NTR1 ag: inactive; aDG glyco up: inactive
